Measurements from PubChem BioAssay.
Results filed as inconclusive are left out.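 The calls were made as follows, unless noted: active = inhibition over a set limit, the all-compound mean plus 3 SD, in both replicate runs; inconclusive = over that limit in just one replicate run; inactive = at or under that limit in both runs.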

Tests used:
[1] = S. cerevisiae growth inhibition in permissive medium (OD615), pilot counter-assay for S. cerevisiae lifespan shortening project, permissive growth control (AID 705;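 active = growth inhibition above 25% in both replicates, a cutoff set 3 SD above the mean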); conditions: OD615, 24 h, at 10 µM, hits give high values
Procedure, shortened: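 System: engineered DeaD yeast; Medium: permissive raffinose/galactose medium; Compound dosing: 10 µM single dose, 0.25% DMSO; Incubation: 4 h cell pre-growth, 24 h exposure at 30 °C; Technique: OD at 615 nm; Evaluation: growth inhibition from lowered OD615 after 24 h.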

[2] = S. cerevisiae growth inhibition in restrictive medium, OD615, pilot screen, restrictive growth control, yeast lifespan reduction project (AID 706;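 active = growth inhibition above a set limit, 3 SD over mean compound inhibition, in both replicates, cut at about 43% in these data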;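 also: modified DeaD lifespan yeast strain shifted to restrictive glucose medium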); conditions: OD615, 48 h, at 10 µM, hits give high values
Procedure, shortened: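 Material: modified S. cerevisiae; buffer or medium: CSMM-D glucose medium; doses: one concentration, 10 µM final, 0.25% DMSO; incubation: 48 h compound exposure at 30 °C; detection: optical density at 615 nm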

[3] = doxorubicin toxicity protection in MRP-1 cells – H69AR cells, CellTiter-Glo, duplicate, MRP-1 activator project, pilot screen (AID 807;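 active = viability increase at or above a cutoff of the median across tested compounds plus 3 SD, cut at about 8.5% in these data, passing the limit was not always enough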;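 also: compound pretreatment 18-22 h then 72 h combined with doxorubicin; 0% = doxorubicin alone and 100% = vehicle without doxorubicin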); conditions: H69AR viability with doxorubicin, CellTiter-Glo luminescence; at 10 µM; hits give high values
[4] = viability of HCT116 without oncogenic beta-catenin – human colon tumor cells, pilot screen (AID 823;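 active = cell viability at or below a set limit in both duplicate runs, the limit being the all-compound median minus 4 SD, cut at about 23% in these data, passing the limit was not always enough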;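 also: 0% = wells killed by 20 µM Hyamine and 100% = untreated DMSO cell wells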); conditions: HCT116 beta-catenin knockout viability, CellTiter-Glo, 60 h; at 10 µM; hits give low values
[5] = viability of PTEN-null HCT116 cells – cell-based, HCT116 clonal line, CellTiter-Glo, pilot screen (AID 824;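 active = viability at or below 27.92% in each of two runs, the all-compound median minus 4 SD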;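 also: 0% = 20 µM Hyamine control and 100% = vehicle cell control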); conditions: HCT116 PTEN-deleted viability, 60 h, at 10 µM, hits give low values
[6] = RAM pathway blockade in budding yeast – dse1pr::URA3 reporter, 5-FOA selection, pilot screen (AID 869);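 also: 0% = DMSO wells with no growth and 100% = 10 µM 1-NA-PP1 with full growth; RAM network block rescues cells from 5-FOA so hits raise OD615 growth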; conditions: S. cerevisiae dse1pr::URA3 5-FOA growth, OD615, 2 d; at 10 µM; hits give high values; strain carries analog-sensitive mutant Cbk1 kinase
[7] = RAM signaling pathway blockade in yeast – S. cerevisiae, Pdr1DBD-CYC8 efflux-inhibited sensitized strain, primary screen (AID 1298;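 active = RAM network inhibition above 8.4% in each of two replicates, 3 SD over the compound average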;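 also: 0% = DMSO untreated cells without growth and 100% = 10 µM 1-NA-PP1 full growth; higher means more yeast growth rescued from 5-FOA killing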); conditions: S. cerevisiae cbk1-as DSE1-URA3 strain, 5-FOA growth OD615, 2 d; at 50 µM; hits give high values

COc1ccc(-c2c(C)oc3cc(O)cc(O)c3c2=O)cc1OC
inactive: growth inhibition [1] -12.4% | growth inhibition [2] -5.23% | viability increase [3] -1.14% | viability [4] 109% | viability [5] 93.8% | inhibition [6] 1.01% | RAM network inhibition [7] 4.79%

O=C(CC1Oc2ccccc2NC1=O)NC1CC1 (stereo not drawn)
inactive: growth inhibition [1] -1.45% | growth inhibition [2] -2.85% | viability increase [3] 0.91% | viability [4] 108% | viability [5] 93.5% | inhibition [6] 3.03% | RAM network inhibition [7] -0.05%

Cc1cccc(NC(=O)COc2ccc(Br)cc2C)n1
inactive: growth inhibition [1] -4.42% | growth inhibition [2] 1.1% | viability increase [3] 1.07% | viability [4] 92.9% | viability [5] 90.5% | inhibition [6] 0.655% | RAM network inhibition [7] 5.6%

CC(CCc1ccccc1)C(=O)NO (stereo not drawn)
inactive: growth inhibition [1] -6.16% | growth inhibition [2] -10.5% | viability increase [3] -3.84% | viability [4] 95.6% | viability [5] 91.6% | inhibition [6] 0.87% | RAM network inhibition [7] 1.5%

CCc1ccc(S(=O)(=O)NCc2csc(-c3cccnc3)n2)s1
inactive: growth inhibition [1] -13.1% | growth inhibition [2] 1.16% | viability increase [3] -0.39% | viability [4] 103% | viability [5] 101% | inhibition [6] 2.68% | RAM network inhibition [7] 2.28%

COCc1cc(=O)n2c(-c3ccc(C)cc3)n[nH]c2n1
inactive: growth inhibition [1] -9.25% | growth inhibition [2] 6.96% | viability increase [3] -0.72% | viability [4] 95.8% | viability [5] 92.1% | inhibition [6] 2.2% | RAM network inhibition [7] 1.28%

O=C(O)CSCCc1ccccn1
inactive: growth inhibition [1] 4.38% | growth inhibition [2] 11.1% | viability increase [3] -0.02% | viability [4] 98.3% | viability [5] 99.6% | inhibition [6] 1.27% | RAM network inhibition [7] 4.45%

CC(=O)Nc1ccc(C(=O)c2ccccc2)cc1
inactive: growth inhibition [1] 8.43% | growth inhibition [2] 6.52% | viability increase [3] -1.14% | viability [4] 95.4% | viability [5] 92.5% | inhibition [6] 0.97% | RAM network inhibition [7] 0.62%

O=C(CSc1nnc(-c2ccccc2Cl)o1)N1CCCCC1
inactive: growth inhibition [1] -8.71% | growth inhibition [2] 7.85% | viability increase [3] 1.04% | viability [4] 95.1% | viability [5] 97.6% | inhibition [6] 0.32% | RAM network inhibition [7] 0.36%

CS(=O)(=O)c1ccc2nc(NC(=O)c3ccco3)sc2c1
inactive: growth inhibition [1] -16% | growth inhibition [2] -4.42% | viability increase [3] -7.64% | viability [4] 84.9% | viability [5] 81.9% | inhibition [6] 3.1% | RAM network inhibition [7] 4.15%

CC(=O)NC(CCS(C)(=O)=O)C(=O)Nc1cc(C)ccc1C (stereo not drawn)
inactive: growth inhibition [1] -10.6% | growth inhibition [2] -20% | viability increase [3] 0.57% | viability [4] 98.5% | viability [5] 94.3% | inhibition [6] 2.23% | RAM network inhibition [7] 3.07%

O=C(c1ccc(S(=O)(=O)N2CCCC2)cc1)N1CCCc2ccccc21
inactive: growth inhibition [1] -17.6% | growth inhibition [2] -13.7% | viability increase [3] -4.87% | viability [4] 95.1% | viability [5] 92.4% | inhibition [6] 0.11% | RAM network inhibition [7] 1.2%

Cc1ccc(-n2ncc3c(=O)[nH]c(SCC(=O)N4CCCC4)nc32)cc1C
inactive: growth inhibition [1] -6.01% | growth inhibition [2] -4.8% | viability increase [3] -4.32% | viability [4] 105% | viability [5] 91.8% | inhibition [6] 1.81% | RAM network inhibition [7] 1.73%

COc1cc2ccccc2cc1-c1nnc(COc2ccccc2)o1
inactive: growth inhibition [1] -8.96% | growth inhibition [2] -14.4% | viability increase [3] -2.61% | viability [4] 98.2% | viability [5] 83.4% | inhibition [6] 4% | RAM network inhibition [7] 2.39%

O=C1CC2CS(=O)(=O)CC2N1C1CCCCC1 (stereo not drawn)
inactive: growth inhibition [1] -8.38% | growth inhibition [2] -13.2% | viability increase [3] -0.5% | viability [4] 107% | viability [5] 96% | inhibition [6] 0.495% | RAM network inhibition [7] 2.85%

c1ccc(OCc2nn3c(-c4ccccn4)nnc3s2)cc1
inactive: growth inhibition [1] 7.46% | growth inhibition [2] 34% | viability increase [3] 0.02% | viability [4] 104% | viability [5] 94% | inhibition [6] 1.48% | RAM network inhibition [7] 2.54%

COc1ccccc1Cc1nc(-c2ccc(Br)o2)no1
inactive: growth inhibition [1] -0.335% | growth inhibition [2] 6.17% | viability increase [3] -3.52% | viability [4] 97.4% | viability [5] 85.8% | inhibition [6] 2.08% | RAM network inhibition [7] 5.63%

CN(C)c1ccc(C(=O)Nc2nc3c(s2)CCCC3)cc1
inactive: growth inhibition [1] 9.25% | growth inhibition [2] -3.03% | viability increase [3] -0.42% | viability [4] 69.7% | viability [5] 72.4% | inhibition [6] 0.905% | RAM network inhibition [7] 1.19%

O=C(CC(c1ccccc1)c1ccccc1O)NCCN1CCOCC1 (stereo not drawn)
inactive: growth inhibition [1] 0.155% | growth inhibition [2] -2.5% | viability increase [3] -2.74% | viability [4] 102% | viability [5] 95.6% | inhibition [6] 3.25% | RAM network inhibition [7] 2.36%
